RanGTP-Impb inh: inhibitors of RanGTP-importin-beta interaction, primary screen, biochemical, FRET, CFP-Ran, YFP-importin-beta, homogeneous; Ran GTPase (GTP-bound) - importin-beta complex; cell-free CFP-Ran/YFP-importin-beta FRET ratio; inhibition, % (test concentration not listed); 300,000 tested, 1.1% active; AID 2216, 2009;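 active = more than half of the replicate wells show a fall in the fluorescence ratio signal beyond about 16%, limit read from the data, passing the limit was not always enough; inconclusive = exactly half of the replicate wells pass the set limit; inactive = fewer than half of replicates pass the limit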;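 also: 0% = DMSO wells and 100% = Ran loaded with GDP instead of GTP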
VIM-2 inh: VIM-2 metallo-beta-lactamase inhibitors, primary screen, biochemical, epi-absorbance readout, Pseudomonas aeruginosa enzyme | purified VIM-2, nitrocefin hydrolysis, epi-absorbance fluorescence | inhibition, % at 5.6 µM | 290,000 tested, 0.89% active | AID 1527, 2009;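 active = inhibition above the mean of all tested compounds plus 3 SD, cutoff set per screening run, cut at about 7.5% in these data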;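 also: red hydrolysis product quenches plate fluorescence so inhibitors raise well fluorescence; 0% = enzyme with DMSO and 100% = DMSO without enzyme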
IMP-1 inh: IMP-1 metallo-beta-lactamase inhibitors, primary screen, biochemical, epi-absorbance readout, Pseudomonas aeruginosa enzyme; 290,000 tested, 0.45% active; purified IMP-1, nitrocefin hydrolysis, epi-absorbance fluorescence; AID 1556, 2009; metallo-beta-lactamase IMP-1 (Pseudomonas aeruginosa); inhibition, % at 5.6 µM;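 active = inhibition above the mean plus 3 SD of all compounds in the same screening run, cut at about 4.5% in these data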;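 also: 0% = IMP-1 with DMSO and 100% = DMSO wells lacking enzyme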
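Material – recombinant IMP-1 enzyme, purified · Amount – IMP-1 0.2 nM before substrate addition · Medium – HEPES buffer pH 7.1 with ZnSO4 and Brij 35 · Timing – 25 °C, 15 min preincubation, 25 min reaction · Measured by – plate fluorescence quenching by hydrolysis product, ex 480/em 530 nm · Read-out – percent enzyme inhibition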
Runt-CBFb FRET: inhibitors of RUNX1 Runt–CBFb binding, primary screen, biochemical, FRET, Cerulean-Runt, Venus-CBFb, uHTS. Runt-related transcription factor 1 (Homo sapiens) + Core-binding factor subunit beta …. Cerulean-Runt/Venus-CBFb FRET ratio 530/480, 1 h. inhibition, % at 20 µM. 220,000 tested, 0.46% active;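 active = inhibition over about 50% at 20 µM in the single-dose screen, limit read from the data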;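 also: 0% = DMSO wells and 100% = excess unlabeled CBFb competitor control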
Target sequence (Q01196 whole entry, looked up): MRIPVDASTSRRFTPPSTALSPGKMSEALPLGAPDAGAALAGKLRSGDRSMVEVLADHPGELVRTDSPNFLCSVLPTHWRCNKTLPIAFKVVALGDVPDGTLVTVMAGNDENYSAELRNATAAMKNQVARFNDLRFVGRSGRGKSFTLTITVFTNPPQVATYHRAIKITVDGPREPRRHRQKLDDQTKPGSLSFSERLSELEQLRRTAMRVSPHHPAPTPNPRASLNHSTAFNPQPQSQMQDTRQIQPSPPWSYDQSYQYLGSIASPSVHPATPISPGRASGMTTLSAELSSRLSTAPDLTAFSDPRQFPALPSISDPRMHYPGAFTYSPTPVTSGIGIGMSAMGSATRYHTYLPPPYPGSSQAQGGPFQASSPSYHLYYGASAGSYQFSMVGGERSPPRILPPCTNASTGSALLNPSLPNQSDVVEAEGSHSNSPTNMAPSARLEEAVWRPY
Target sequence (Q13951 whole entry, looked up): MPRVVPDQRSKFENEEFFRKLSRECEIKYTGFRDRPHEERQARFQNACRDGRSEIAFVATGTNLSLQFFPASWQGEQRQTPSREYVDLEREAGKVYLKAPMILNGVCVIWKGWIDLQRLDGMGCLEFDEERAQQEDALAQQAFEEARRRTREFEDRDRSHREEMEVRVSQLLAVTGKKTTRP
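Measured by: fluorescence energy transfer, 422 nm excitation, 530/480 nm emission; test system: Cerulean-tagged RUNX1 Runt domain (FRET donor) fusion protein; buffer or medium: Tris pH 7.5 buffer with BSA; compound: one dose, 20 µM compound, 1% DMSO; times: two 1 h room-temperature incubations shielded from light; benchmarks: unlabeled CBFb 5 µM, positive control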
Runt-SMMHC FRET: inhibitors of RUNX1 Runt–CBFb-SMMHC binding, primary screen, biochemical, FRET, Cerulean-Runt, Venus-CBFb-SMMHC, uHTS | inhibition, % at 20 µM | 220,000 tested, 0.74% active | Cerulean-Runt/Venus-CBFb-SMMHC FRET ratio 530/480, 1 h | Runt-related transcription factor 1 (Homo sapiens) + Core-binding factor subunit beta …;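 active = mean inhibition across duplicate retests at 20 µM reaching about 50%, limit read from the data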;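 also: 0% = DMSO wells and 100% = wells with excess untagged CBFb-SMMHC; inhibitors lower the FRET ratio by blocking Runt binding to CBFb-SMMHC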
Runt-CBFb TRFRET: inhibitors of RUNX1 Runt–CBFb binding, biochemical, TR-FRET; shares compounds with Runt-CBFb FRET; TR-FRET RUNX1 Runt domain-CBFb binding; inhibition, % at 20 µM; 480 tested, 20% active; AID 1502, 2009; in the data active = inhibition above about 40%
Starred values were filed as active, the others as inactive; ? = inconclusive; nt = not tested or not shown. Only some compounds are listed: those with a hit (about 2.6% of all), similar ones and a draw of the others.

SMILES | RanGTP-Impb inh | VIM-2 inh | IMP-1 inh | Runt-CBFb FRET | Runt-SMMHC FRET | Runt-CBFb TRFRET
CCOC(=O)c1[nH]nc(-c2cc(CC)c(O)cc2O)c1-c1cscn1 | -2 | -4 | -1 | 61* | 0 | 3
CN1CCc2c(sc(/N=C/c3c[nH]c4ccccc34)c2C(N)=O)C1 | 46* | 0 | -3 | 53* | 14 | -42
CCC12OC(=N)C(C#N)(C1C)C(C#N)(C#N)C(c1ccccc1)O2 (stereo not given) | 21* | -1 | 0 | 58* | 88* | 41*
CCN(CC)S(=O)(=O)c1ccc(OC)c(NS(=O)(=O)c2ccc(F)cc2)c1 | -2 | -5 | -2 | 50* | 149 | -11
CC(=O)Nc1ccc(S(=O)(=O)Nc2nc3cc4c(cc3nc2Cl)OCCO4)cc1 | 11 | -1 | -3 | 51* | 75* | 36
O=C1CCNc2ccc(-c3ccccc3)cc21 | -9 | 0 | 0 | 60* | -146 | 42*
COc1ccc(OC)c(NC(=O)CSc2nncc(=O)n2N)c1 | 5 | -1 | -1 | nt | nt | nt
O=C(Oc1cc2oc(=O)c3c(c2cc1Cl)CCCC3)c1cccs1 | nt | 0 | -3 | 76* | 133* | 26
COc1ccccc1N1CCN(C(=O)CCC(=O)Nc2nnc(CC(C)C)s2)CC1 | 0 | -4 | -2 | nt | nt | nt
CN(C)C(=O)CSc1nc(-c2ccccc2)nc2c1CCCC2 | 5 | 4 | -1 | -1 | 2 | nt
S=C(NCCCN1CCOCC1)NCCCN1CCOCC1 | -1 | -2 | -5 | 50* | 23 | 23
CCCC(=O)N(c1ccc2oc(=O)sc2c1)S(=O)(=O)c1cccs1 | nt | -2 | -3 | 63* | 32 | 10
O=C(O)c1cc2c(ccc3ccccc32)oc1=O | 0 | 0 | -4 | 12 | 11 | nt
Cc1cc(C)cc(N2CCCn3c2nc2c3c(=O)[nH]c(=O)n2C)c1 | 0 | 3 | -3 | nt | nt | nt
CN1CCc2cccc3c2[C@H]1Cc1ccc(O)c(O)c1-3 | 3 | 4 | -1 | 73* | nt | 36
O=C(Nc1ccc(S(=O)(=O)Nc2cnc3ccccc3n2)cc1)c1cc(F)c(F)cc1Cl | 0 | -2 | -3 | nt | nt | nt
N#Cc1c(N)n(-c2cccc(O)c2)c2nc3ccccc3nc12 | 27* | -1 | -3 | 73* | 102* | 28
CCCn1nc(NC(=O)c2cccs2)c2cc3cccc(C)c3nc21 | 95* | -1 | -2 | 64* | 85* | 27
O=C(N/N=C/c1ccc2c(c1)OCO2)C1COc2ccccc2O1 (stereo not given) | -3 | -1 | -2 | -1 | -2 | nt
COC(=O)c1cc(S(=O)(=O)NCCc2ccc(C)cc2)c[nH]1 | 0 | -1 | -4 | nt | nt | nt
Cc1ccc(Cn2cnc3ccccc32)cc1 | 0 | -1 | 0 | 54* | -2 | -13
O=C(NCc1ccccc1)c1ccc(NC(=O)c2ccccc2F)cc1 | -2 | -2 | 0 | nt | nt | nt
O=C(c1cc2c(=O)n3ccccc3nc2s1)N1CCN(Cc2ccc3c(c2)OCO3)CC1 | -2 | 1 | -4 | 26 | 33 | nt
Cc1ccc(NC(=O)c2ccc3nc(N4CCOCC4)sc3c2)c(Cl)c1 | 12 | 1 | 1 | nt | nt | nt
CC(=Nc1ccccc1)C1=C(O)COC1=O | -2 | -3 | 0 | 1 | 3 | nt
Cc1nc(C2CC(=O)OC23CCCCC3)cs1 (stereo not given) | -4 | -2 | -2 | -2 | 3 | nt
CC(=O)N(c1ccc2oc(=O)sc2c1)S(=O)(=O)c1ccccc1 | 0 | -1 | 0 | 60* | 38 | 17
O=C1CC(N2CCOCC2)C(=O)N1Cc1ccc(N2CCCC2=O)cc1 (stereo not given) | 3 | -2 | -2 | 2 | 0 | nt
